According to ChEMBL document CHEMBL3621107, “Ring fusion strategy for synthesis and lead optimization of sulfur-substituted anthra[1,2-c][1,2,5]thiadiazole-6,11-dione derivatives as promising scaffold of antitumor agents” (Eur J Med Chem, 2015):

How the values were obtained:
RPMI-8226 = experiment: Cytotoxicity against human RPMI8226 cells assessed as cell growth at 10 uM after 48 hrs by SRB assay relative to control; format: functional; settings: RPMI-8226, 48 h, read-out: Activity
How it was run: (§1)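 First-stage NCI DTP one-dose screen against the 60 human tumour cell line panel. Compounds were tested at a single 10 μM level, and results are given as growth percentage.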

SK-MEL-2 = experiment: Cytotoxicity against human SK-MEL-2 cells assessed as cell growth at 10 uM after 48 hrs by SRB assay relative to control; format: functional; settings: SK-MEL-2, 48 h, read-out: Activity; how it was run: as §1
MDA-MB-435 = experiment: Cytotoxicity against human MDA-MB-435 cells assessed as cell growth at 10 uM after 48 hrs by SRB assay relative to control; format: functional; settings: MDA-MB-435, 48 h, read-out: Activity; how it was run: as §1
HT-29 = experiment: Cytotoxicity against human HT-29 cells assessed as cell growth at 10 uM after 48 hrs by SRB assay relative to control; format: functional; settings: HT-29, 48 h, read-out: Activity
How it was run: (§2)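 First-stage NCI-60 screen by the NCI Developmental Therapeutics Program. Each compound was tested once at a single concentration of 10 μM against the 60-cell-line panel. Growth percentage was reported for each cell line.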

SNB-19 = experiment: Cytotoxicity against human SNB19 cells assessed as cell growth at 10 uM after 48 hrs by SRB assay relative to control; format: functional; settings: SNB-19, 48 h, read-out: Activity
How it was run: (§3)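 NCI-60 one-dose screen run by NCI DTP: each cell line exposed to a single 10 µM dose, and percentage growth recorded against untreated growth.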

A549 = experiment: Cytotoxicity against human A549 cells assessed as cell growth at 10 uM after 48 hrs by SRB assay relative to control; format: functional; settings: A549, 48 h, read-out: Activity; how it was run: as §2
DU-145 = experiment: Cytotoxicity against human DU145 cells after 72 hrs by MTT assay; format: functional, cell-based; settings: DU-145, 72 h
How it was run: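 DU-145 cells grown in RPMI-1640 with 5% heat-inactivated fetal calf serum at 37 °C, 5% CO2. About 2×10^3 cells per well were seeded and incubated for 24 h. Compounds were dissolved in DMSO freshly and diluted into medium (vehicle 0.1% DMSO), then cells were exposed for 72 h. MTT was added for 3 h at 37 °C and absorbance read at 570 nm.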

786-0 = experiment: Cytotoxicity against human 786-0 cells assessed as cell growth at 10 uM after 48 hrs by SRB assay relative to control; format: functional; settings: 786-0, 48 h, read-out: Activity; how it was run: as §2
A498 = experiment: Cytotoxicity against human A498 cells assessed as cell growth at 10 uM after 48 hrs by SRB assay relative to control; format: functional; settings: A498, 48 h, read-out: Activity; how it was run: as §2
SF-268 = experiment: Cytotoxicity against human SF268 cells assessed as cell growth at 10 uM after 48 hrs by SRB assay relative to control; format: functional; settings: SF-268, 48 h, read-out: Activity; how it was run: as §1
KM12 = experiment: Cytotoxicity against human KM12 cells assessed as cell growth at 10 uM after 48 hrs by SRB assay relative to control; format: functional; settings: KM12, 48 h, read-out: Activity; how it was run: as §2
ACHN = experiment: Cytotoxicity against human ACHN cells assessed as cell growth at 10 uM after 48 hrs by SRB assay relative to control; format: functional; settings: read-out: Activity; how it was run: as §2
HL-60(TB) = experiment: Cytotoxicity against human HL-60(TB) cells assessed as cell growth at 10 uM after 48 hrs by SRB assay relative to control; format: functional; settings: HL-60, 48 h, read-out: Activity
How it was run: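 NCI Developmental Therapeutics Program 60-cell-line screen, first stage: a single dose of 10 μM against the panel, reported as percentage growth.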

SN12C = experiment: Cytotoxicity against human SN12C cells assessed as cell growth at 10 uM after 48 hrs by SRB assay relative to control; format: functional; settings: read-out: Activity; how it was run: as §1
U-251 = experiment: Cytotoxicity against human U251 cells assessed as cell growth at 10 uM after 48 hrs by SRB assay relative to control; format: functional; settings: U-251, 48 h, read-out: Activity; how it was run: as §3
PC-3 = experiment: Cytotoxicity against human PC3 cells assessed as cell growth at 10 uM after 48 hrs by SRB assay relative to control; format: functional; settings: PC-3, 48 h, read-out: Activity; how it was run: as §1
OVCAR-5 = experiment: Cytotoxicity against human OVCAR5 cells assessed as cell growth at 10 uM after 48 hrs by SRB assay relative to control; format: functional; settings: OVCAR-5, 48 h, read-out: Activity; how it was run: as §1
HOP-62 = experiment: Cytotoxicity against human HOP62 cells assessed as cell growth at 10 uM after 48 hrs by SRB assay relative to control; format: functional; settings: HOP-62, 48 h, read-out: Activity; how it was run: as §2
SK-OV-3 = experiment: Cytotoxicity against human SKOV3 cells assessed as cell growth at 10 uM after 48 hrs by SRB assay relative to control; format: functional; settings: SK-OV-3, 48 h, read-out: Activity; how it was run: as §1
NCI/ADR-RES = experiment: Cytotoxicity against human NCI/ADR-RES cells assessed as cell growth at 10 uM after 48 hrs by SRB assay relative to control; format: functional; settings: read-out: Activity; how it was run: as §1
NCI-H226 = experiment: Cytotoxicity against human NCI-H226 cells assessed as cell growth at 10 uM after 48 hrs by SRB assay relative to control; format: functional; settings: NCI-H226, 48 h, read-out: Activity; how it was run: as §1
RXF 393 = experiment: Cytotoxicity against human RXF393 cells assessed as cell growth at 10 uM after 48 hrs by SRB assay relative to control; format: functional; settings: RXF 393, 48 h, read-out: Activity; how it was run: as §1
OVCAR-3 = experiment: Cytotoxicity against human OVCAR3 cells assessed as cell growth at 10 uM after 48 hrs by SRB assay relative to control; format: functional; settings: OVCAR-3, 48 h, read-out: Activity; how it was run: as §1
K562 = experiment: Cytotoxicity against human K562 cells assessed as cell growth at 10 uM after 48 hrs by SRB assay relative to control; format: functional; settings: K562, 48 h, read-out: Activity; how it was run: as §2
MDA-MB-231 = experiment: Cytotoxicity against human MDA-MB-231 cells assessed as cell growth at 10 uM after 48 hrs by SRB assay relative to control; format: functional; settings: MDA-MB-231, 48 h, read-out: Activity; how it was run: as §1
M14 = experiment: Cytotoxicity against human M14 cells assessed as cell growth at 10 uM after 48 hrs by SRB assay relative to control; format: functional; settings: M14, 48 h, read-out: Activity; how it was run: as §2
HCT-15 = experiment: Cytotoxicity against human HCT15 cells assessed as cell growth at 10 uM after 48 hrs by SRB assay relative to control; format: functional; settings: HCT-15, 48 h, read-out: Activity; how it was run: as §2
OVCAR-8 = experiment: Cytotoxicity against human OVCAR8 cells assessed as cell growth at 10 uM after 48 hrs by SRB assay relative to control; format: functional; settings: OVCAR-8, 48 h, read-out: Activity; how it was run: as §1
SK-MEL-28 = experiment: Cytotoxicity against human SK-MEL-28 cells assessed as cell growth at 10 uM after 48 hrs by SRB assay relative to control; format: functional; settings: SK-MEL-28, 48 h, read-out: Activity; how it was run: as §1

Compound | growth at 10 µM (SK-MEL-2) | growth at 10 µM (MDA-MB-435) | growth at 10 µM (HT-29) | growth at 10 µM (SNB-19) | growth at 10 µM (A549) | IC50 (DU-145) | growth at 10 µM (786-0) | growth at 10 µM (ACHN) | growth at 10 µM (SN12C) | growth at 10 µM (U-251) | growth at 10 µM (OVCAR-5) | growth at 10 µM (HOP-62) | growth at 10 µM (NCI/ADR-RES) | growth at 10 µM (NCI-H226) | growth at 10 µM (RXF 393) | growth at 10 µM (MDA-MB-231) | growth at 10 µM (M14) | growth at 10 µM (HCT-15) | growth at 10 µM (OVCAR-8) | growth at 10 µM (SK-MEL-28) | other results
Cc1ccc(Sc2cc3c(c4nsnc24)C(=O)c2ccccc2C3=O)c(C)c1 | 98.5% | 106% | 101% | 102% | 110% | 15.9 µM | 105% | 94.2% | 98.7% | 105% | 106% | 79.3% | 97.8% | 1.5% | 106% | 92.3% | 101% | 83% | 105% | 119% | growth at 10 µM (RPMI-8226): 85.1%; growth at 10 µM (A498): 84.4%; growth at 10 µM (SF-268): 90.6%; growth at 10 µM (KM12): 96.4%; growth at 10 µM (HL-60(TB)): 99.9%; growth at 10 µM (PC-3): 76.1%; growth at 10 µM (SK-OV-3): 110%; growth at 10 µM (OVCAR-3): 105%; growth at 10 µM (K562): 68%
COc1cccc(Sc2cc3c(c4nsnc24)C(=O)c2ccccc2C3=O)c1 | 82.6% | 72.5% | 105% | 106% | 110% | > 15 µM | 103% | 98.7% | 95.9% | 101% | 123% | 61.8% | 92.7% | 95.3% | 124% | 87.1% | 94.2% | 71.9% | 97.3% | 102% | growth at 10 µM (RPMI-8226): 52%; growth at 10 µM (A498): 83.7%; growth at 10 µM (SF-268): 89.8%; growth at 10 µM (KM12): 97.1%; growth at 10 µM (HL-60(TB)): 84.5%; growth at 10 µM (PC-3): 76%; growth at 10 µM (SK-OV-3): 110%; growth at 10 µM (OVCAR-3): 85.8%; growth at 10 µM (K562): 38.5%
O=C1c2ccccc2C(=O)c2c1cc(Sc1cccc(Cl)c1)c1nsnc21 | -53.2% | -82.3% | 102% | 56.9% | 107% | 1.75 µM | -2.06% | -92.5% | -66.2% | -69.5% | 109% | 42.1% | -15.1% | 78.1% | -27.8% | -29.1% | -76.4% | 18% | -22.9% | 25% | growth at 10 µM (SK-OV-3): 95.4%
CCOc1cccc(Sc2cc3c(c4nsnc24)C(=O)c2ccccc2C3=O)c1 | 103% | 106% | 106% | 103% | 111% | > 15 µM | 100% | 103% | 105% | 110% | 117% | 91.9% | 102% | 90.5% | 118% | 101% | 104% | 103% | 112% | 112% | growth at 10 µM (SK-OV-3): 99.4%
O=C1c2ccccc2C(=O)c2c1cc(SCc1ccc(Cl)cc1)c1nsnc21 | 110% |  | 96.4% | 104% | 101% | 7.51 µM | 118% | 94.3% | 93.6% | 94.4% | 104% | 89.2% | 95.7% | 82.1% | 105% | 95.2% | 126% | 97.9% | 94.2% | 95.3% | growth at 10 µM (RPMI-8226): 86.8%; growth at 10 µM (SF-268): 107%; growth at 10 µM (KM12): 105%; growth at 10 µM (HL-60(TB)): 57.4%; growth at 10 µM (PC-3): 82.9%; growth at 10 µM (OVCAR-3): 113%; growth at 10 µM (K562): 67.5%
